Drawing on ChEMBL document CHEMBL3421613, “Inubosins A, B, and C are acridine alkaloids isolated from a culture of Streptomyces sp. IFM 11440 with Ngn2 promoter activity” (J Nat Prod, 2015), this text covers Activity and fold change (FC) for 4 molecules.

In assay [1] the test system is C3H 10T1/2. Description: Activation of 1650 bp mouse Ngn2 promoter activity expressed in mouse C3H10T1/2 cells at 2.5 to 20 uM incubated for 24 hrs by luciferase reporter gene assay. The class given is cell-based. Summed up:
(§1)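 C3H10T1/2 mesenchymal progenitor cells stably transfected with a luciferase reporter carrying the mouse Ngn2 promoter region (1650 bp). Cells were exposed for 24 h in 0.1% DMSO, with DMSO as negative control and baicalin (100 μM) as positive control. Luciferase output was read, n = 3, SD. Cytotoxicity to the same cells was measured in parallel by fluorimetric microculture assay (esterase hydrolysis of fluorescein diacetate).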
(In general: In a reporter assay the amount or activity of a reporter protein is the signal.)

The species entered for assay [2] is Mus musculus. Description: Induction of NeuroD2 mRNA expression in mouse C17.2 cells at 20 uM incubated for 4 days by real-time RT-PCR method. The class given is functional, cell-based. Summed up: (§2)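 Mouse C17.2 neural stem cells were treated at 20 μM for 4 days, with baicalin (20 μM) as positive control. Total RNA was isolated and Ngn2, Ngn1, NeuroD2 and NT3 transcripts were quantified by real-time RT-PCR. mRNA levels were normalized to GAPDH; SD shown.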
(In general: Quantitative PCR measures a nucleic acid by following its amplification.)

Assay [3] is filed under the species Mus musculus. Description: Induction of Ngn2 mRNA expression in mouse C17.2 cells at 20 uM incubated for 4 days by real-time RT-PCR method. The class given is functional, cell-based. Put shortly:
as §2

For assay [4], the species on record is Mus musculus. Description: Induction of NT3 mRNA expression in mouse C17.2 cells at 20 uM incubated for 4 days by real-time RT-PCR method. The class given is functional, cell-based. Summed up: as §2
The species entered for assay [5] is Mus musculus. Description: Induction of cell differentiation of mouse C17.2 cells assessed as appearance of differentiated cell bodies. The class given is functional.
Assay [6] is filed under the species Mus musculus. Description: Induction of Ngn1 mRNA expression in mouse C17.2 cells at 20 uM incubated for 4 days by real-time RT-PCR method. The class given is functional, cell-based. Summed up: as §2
Assay [7] relates to C3H 10T1/2. Description: Activation of 1650 bp mouse Ngn2 promoter activity expressed in mouse C3H10T1/2 cells at 100 uM incubated for 24 hrs by luciferase reporter gene assay relative to untreated control. The class given is cell-based. Summed up: as §1
Assay [8] relates to C3H 10T1/2. Description: Activation of 1650 bp mouse Ngn2 promoter activity expressed in mouse C3H10T1/2 cells at 20 uM incubated for 24 hrs by luciferase reporter gene assay relative to untreated control. The class given is cell-based. Summed up: as §1
Assay [9] relates to C3H 10T1/2. Description: Activation of 1650 bp mouse Ngn2 promoter activity expressed in mouse C3H10T1/2 cells at 20 uM incubated for 24 hrs by luciferase reporter gene assay relative to baicalin. The class given is cell-based. Put shortly:
as §1

The source made the active and inactive calls. The calls are words filed in the database; no cut-off is given here.

As for `OCc1ccc2nc3c(O)cccc3cc2c1`, in [1], the result was inactive. In addition, the outcome in assay [2], in assay [3], in assay [4], in assay [5] and in assay [6] was Active.

In turn, `O=C(O)[C@H]1O[C@@H](Oc2cc3oc(-c4ccccc4)cc(=O)c3c(O)c2O)[C@H](O)[C@@H](O)[C@@H]1O` came in with a fold change (FC) in [7] of 1.5.

With `OCc1cc(O)c2nc3ccccc3cc2c1`, the fold change (FC) in assay [8] was found to be 2.8; in assay [9], 1.9. For the same molecule, the Activity result in assay [1] is “Dose-dependent effect”. Also, the outcome in assay [2], in assay [3], in [4], in assay [5] and in [6] was Active.

Consider `OCc1cc(O)c2nc3c(O)cccc3cc2c1`, for which, in assay [1], the outcome was inactive.
